Paper PMC7058367 (Biochemical pharmacology, 2018)
Like-named read-outs stand apart in the source and are kept apart here.

Assays:
[1] = target: GluN1^ΔCTD/GluN2D receptors (Rattus norvegicus, UniProt P35439+Q62645); format: cell-based; conditions: 50 µM compound; 10 µM L-glutamate/10 µM glycine (Fig. 1D)
In short: (§1)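 Xenopus laevis oocytes were injected with GluN1a and GluN2 RNA at a 1:3 molar ratio. The CTD was removed by a stop codon at GluN1 838K or GluN2C 855K, and 10-20-fold more RNA than wild type was injected. Oocytes were kept in ND-96 at 17 °C for 1-5 days. TEVC was run at -60 mV in Ba2+ buffer (pH 7.4). […] Full-length receptors were run alternately on the same day and oocyte batch. Values are mean ± s.e.m.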

[2] = target: GluN1^ΔCTD/GluN2C receptors (Rattus norvegicus, UniProt P35439+Q00961); format: cell-based; conditions: 50 µM compound; 10 µM L-glutamate/10 µM glycine (Fig. 1D)
In short: (§2)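 Xenopus laevis oocytes were injected with GluN1a:GluN2 RNA at a 1:3 molar ratio (15-30 ng total; 10-20-fold more for CTD-deleted subunits) and kept in ND-96 at 17 °C for 1-5 days. TEVC was run at -60 mV in 116 mM NaCl, 2 mM KCl, 0.3 mM BaCl2, 5 mM HEPES, pH 7.4. […] Full-length controls came from the same batch and day; mean ± s.e.m.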

[3] = target: GluN1/GluN2C^ΔCTD receptors (Rattus norvegicus, UniProt P35439+Q00961); experiment: Two-electrode voltage clamp of GluN2C CTD-deleted receptors; format: cell-based; conditions: 50 µM compound; 10 µM L-glutamate/10 µM glycine (Fig. 1B,C)
In short: as §1

[4] = target: GluN1/GluN2D^ΔCTD receptors (Rattus norvegicus, UniProt P35439+Q62645); format: cell-based; conditions: 50 µM compound; 10 µM L-glutamate/10 µM glycine (Fig. 1C)
[5] = system: GluN1/GluN2D^ΔCTD receptors; format: cell-based, rat; conditions: 50 µM compound; compared to wildtype
GluN1/GluN2C receptors = GluN1/GluN2C receptors (Rattus norvegicus, UniProt P35439+Q00961); format: cell-based; conditions: 5 mM EGTA injected vs controls (Fig. 6C, G)
In short: (§3)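 Oocytes expressed wild-type GluN1a/GluN2 receptors from 15-30 ng RNA (1:3 molar) and were held in ND-96 at 17 °C for 1-5 days. For Ca2+ chelation, 5 mM EGTA (50 nL) was injected 1-2 h before recording, with uninjected and water-injected oocytes as controls. TEVC was run at -60 mV in 116 mM NaCl, 2 mM KCl, 0.3 mM BaCl2, 5 mM HEPES (pH 7.4). […] Values are mean ± s.e.m.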

[6] = system: GluN1 CTD in neurons expressing GluN1-GFP, GluN2A and GluN1-mCherry; experiment: CTD-FRET; format: cell-based, rat; conditions: 75 µM compound, absence of agonists, imaged 10 min after application (Fig. 8)
In short: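 Rat primary hippocampal neurons were transfected at DIV 7-10 with ~2 µg total DNA (GluN1-GFP, GluN2A, GluN1-mCherry) by lipofection and imaged at 16-18 DIV in 0.87x HBSS, 5 mM HEPES, 1 mM glucose, 2.5 mM MgCl2, 0.5 mM CaCl2. Baseline and 10 min post-compound two-photon FLIM images were taken, each neuron imaged twice, compounds interleaved. Lifetimes were fit single-exponential and analysed blind; two preparations pooled.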

[7] = target: GluN1^ΔCTD/GluN2A receptors (Rattus norvegicus, UniProt P35439+Q00959); format: cell-based; conditions: 50 µM compound; 10 µM L-glutamate/10 µM glycine (Fig. 1D)
In short: as §2

[8] = target: GluN1/GluN2B^ΔCTD receptors (Rattus norvegicus, UniProt P35439+Q00960); format: cell-based; conditions: 50 µM compound; 10 µM L-glutamate/10 µM glycine (Fig. 1C)
[9] = target: GluN1^ΔCTD/GluN2B receptors (Rattus norvegicus, UniProt P35439+Q00960); format: cell-based; conditions: 50 µM compound; 10 µM L-glutamate/10 µM glycine (Fig. 1D)
In short: as §2

GluN1/GluN2A receptors = GluN1/GluN2A receptors (Rattus norvegicus, UniProt P35439+Q00959); format: cell-based
In short: as §2

GluN1/GluN2D receptors = GluN1/GluN2D receptors (Rattus norvegicus, UniProt P35439+Q62645); format: cell-based; conditions: 5 mM EGTA injected vs controls (Fig. 6D, H)
In short: as §3

GluN1/GluN2B receptors = GluN1/GluN2B receptors (Rattus norvegicus, UniProt P35439+Q00960); format: cell-based
[10] = target: GluN1/GluN2A^ΔCTD receptors (Rattus norvegicus, UniProt P35439+Q00959); format: cell-based
In short: as §2

[11] = 2 µM PMA for 10 minutes, 50 µM UBP684, 100 µM PS (Fig. 7E, F)
[12] = 10 µM FSK and 1 mM IBMX for 10 minutes, 50 µM UBP684, 100 µM PS (Fig. 7B, C)
[13] = 50 µM compound, control media for U73122 experiment (Fig. 6I)

Sequence of GluN1^ΔCTD/GluN2D receptors (Q62645 28-1323, stated change not applied, other chains not shown): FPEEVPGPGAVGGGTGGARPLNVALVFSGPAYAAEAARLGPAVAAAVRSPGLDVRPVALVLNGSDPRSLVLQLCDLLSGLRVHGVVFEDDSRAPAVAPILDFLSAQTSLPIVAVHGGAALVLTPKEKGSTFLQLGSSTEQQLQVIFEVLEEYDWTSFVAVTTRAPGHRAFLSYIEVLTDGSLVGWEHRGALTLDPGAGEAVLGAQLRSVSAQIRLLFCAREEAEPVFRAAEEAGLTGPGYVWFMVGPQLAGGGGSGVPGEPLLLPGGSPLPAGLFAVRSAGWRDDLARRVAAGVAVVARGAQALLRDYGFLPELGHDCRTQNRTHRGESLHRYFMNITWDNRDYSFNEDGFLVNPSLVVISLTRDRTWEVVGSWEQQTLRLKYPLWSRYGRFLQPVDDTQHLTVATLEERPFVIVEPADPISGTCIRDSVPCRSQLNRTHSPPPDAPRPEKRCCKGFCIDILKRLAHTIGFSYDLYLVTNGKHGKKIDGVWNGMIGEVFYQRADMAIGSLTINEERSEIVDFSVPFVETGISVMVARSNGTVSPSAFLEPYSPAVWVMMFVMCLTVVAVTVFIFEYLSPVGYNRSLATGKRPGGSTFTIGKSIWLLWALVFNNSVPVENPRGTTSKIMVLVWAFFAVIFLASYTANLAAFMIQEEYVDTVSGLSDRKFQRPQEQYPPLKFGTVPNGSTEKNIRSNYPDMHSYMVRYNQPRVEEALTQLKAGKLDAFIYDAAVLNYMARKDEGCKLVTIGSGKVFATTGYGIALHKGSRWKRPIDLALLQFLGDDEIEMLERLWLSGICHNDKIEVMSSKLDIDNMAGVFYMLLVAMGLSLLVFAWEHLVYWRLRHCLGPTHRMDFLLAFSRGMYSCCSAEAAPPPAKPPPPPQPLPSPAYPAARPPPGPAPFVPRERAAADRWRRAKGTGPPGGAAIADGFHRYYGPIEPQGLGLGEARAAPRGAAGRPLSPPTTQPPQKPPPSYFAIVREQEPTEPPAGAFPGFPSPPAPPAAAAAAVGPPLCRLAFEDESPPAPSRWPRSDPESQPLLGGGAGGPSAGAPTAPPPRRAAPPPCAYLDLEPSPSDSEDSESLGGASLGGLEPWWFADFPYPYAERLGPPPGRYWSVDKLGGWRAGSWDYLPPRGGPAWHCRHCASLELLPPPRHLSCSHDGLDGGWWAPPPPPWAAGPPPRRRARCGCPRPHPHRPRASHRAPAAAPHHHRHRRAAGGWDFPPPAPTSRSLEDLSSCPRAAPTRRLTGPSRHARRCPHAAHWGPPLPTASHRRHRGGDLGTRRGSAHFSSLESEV
Sequence of GluN1/GluN2D receptors (Q62645 28-1323, other chains not shown): as the sequence (Q62645 28-1323, stated change not applied, other chains not shown) above
Sequence of GluN1/GluN2C receptors (Q00961 20-1237, other chains not shown): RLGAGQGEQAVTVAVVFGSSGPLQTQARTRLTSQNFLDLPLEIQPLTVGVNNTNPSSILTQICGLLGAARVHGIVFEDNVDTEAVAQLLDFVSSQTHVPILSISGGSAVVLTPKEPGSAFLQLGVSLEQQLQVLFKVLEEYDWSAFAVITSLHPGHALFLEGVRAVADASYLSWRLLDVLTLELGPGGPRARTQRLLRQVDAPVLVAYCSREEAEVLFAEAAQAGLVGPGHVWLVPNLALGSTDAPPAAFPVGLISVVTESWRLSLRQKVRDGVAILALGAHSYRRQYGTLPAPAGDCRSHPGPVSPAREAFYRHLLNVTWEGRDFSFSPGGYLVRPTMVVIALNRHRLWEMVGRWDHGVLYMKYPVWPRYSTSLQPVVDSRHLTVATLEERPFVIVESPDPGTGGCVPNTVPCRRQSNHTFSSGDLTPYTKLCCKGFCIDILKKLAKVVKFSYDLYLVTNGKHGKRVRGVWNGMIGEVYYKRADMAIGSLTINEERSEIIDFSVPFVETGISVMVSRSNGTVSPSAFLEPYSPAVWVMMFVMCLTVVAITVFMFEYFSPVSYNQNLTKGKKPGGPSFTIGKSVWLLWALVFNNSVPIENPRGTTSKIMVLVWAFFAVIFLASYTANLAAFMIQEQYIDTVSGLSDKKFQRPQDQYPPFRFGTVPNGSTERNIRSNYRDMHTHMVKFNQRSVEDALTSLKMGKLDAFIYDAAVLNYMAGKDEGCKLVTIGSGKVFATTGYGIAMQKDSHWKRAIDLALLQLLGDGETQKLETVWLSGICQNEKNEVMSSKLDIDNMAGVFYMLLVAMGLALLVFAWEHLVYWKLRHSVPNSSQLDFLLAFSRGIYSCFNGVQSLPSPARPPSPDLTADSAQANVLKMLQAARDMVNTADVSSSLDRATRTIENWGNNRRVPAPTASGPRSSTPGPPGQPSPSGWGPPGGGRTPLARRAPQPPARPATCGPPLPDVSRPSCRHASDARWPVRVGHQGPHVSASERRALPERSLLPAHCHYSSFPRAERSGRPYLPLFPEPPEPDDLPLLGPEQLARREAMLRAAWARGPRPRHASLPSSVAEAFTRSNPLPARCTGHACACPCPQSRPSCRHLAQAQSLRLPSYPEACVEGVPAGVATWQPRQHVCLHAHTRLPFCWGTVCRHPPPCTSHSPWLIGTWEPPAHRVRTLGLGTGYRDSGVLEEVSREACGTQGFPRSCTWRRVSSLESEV
Sequence of GluN1^ΔCTD/GluN2C receptors (Q00961 20-1237, stated change not applied, other chains not shown): as the sequence (Q00961 20-1237, other chains not shown) above
Sequence of GluN1/GluN2D^ΔCTD receptors (Rattus norvegicus, UniProt P35439+Q62645) (Q62645 28-869 limits assumed, stated change not applied, other chains not shown): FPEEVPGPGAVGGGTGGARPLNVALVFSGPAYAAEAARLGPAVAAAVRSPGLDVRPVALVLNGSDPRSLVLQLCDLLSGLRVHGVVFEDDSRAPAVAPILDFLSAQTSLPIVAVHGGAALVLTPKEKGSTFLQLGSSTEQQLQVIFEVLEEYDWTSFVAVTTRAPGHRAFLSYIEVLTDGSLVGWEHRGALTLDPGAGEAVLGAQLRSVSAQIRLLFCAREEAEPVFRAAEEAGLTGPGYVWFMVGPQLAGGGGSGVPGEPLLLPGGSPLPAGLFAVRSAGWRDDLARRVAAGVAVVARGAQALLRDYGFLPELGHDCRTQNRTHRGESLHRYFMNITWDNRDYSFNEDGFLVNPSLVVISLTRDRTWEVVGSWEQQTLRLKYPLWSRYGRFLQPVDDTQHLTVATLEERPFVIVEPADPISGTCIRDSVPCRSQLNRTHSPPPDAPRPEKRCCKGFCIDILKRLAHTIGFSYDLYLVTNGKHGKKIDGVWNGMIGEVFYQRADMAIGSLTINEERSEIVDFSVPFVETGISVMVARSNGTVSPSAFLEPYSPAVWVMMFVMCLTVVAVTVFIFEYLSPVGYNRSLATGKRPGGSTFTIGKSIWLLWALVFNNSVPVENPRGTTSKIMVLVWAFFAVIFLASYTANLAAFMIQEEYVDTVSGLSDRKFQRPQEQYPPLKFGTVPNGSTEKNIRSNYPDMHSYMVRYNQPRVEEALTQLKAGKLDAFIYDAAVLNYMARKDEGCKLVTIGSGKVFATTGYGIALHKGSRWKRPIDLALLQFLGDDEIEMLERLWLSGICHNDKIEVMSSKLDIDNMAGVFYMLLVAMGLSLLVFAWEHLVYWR
Sequence of GluN1/GluN2C^ΔCTD receptors (Q00961 20-842, stated change not applied, other chains not shown): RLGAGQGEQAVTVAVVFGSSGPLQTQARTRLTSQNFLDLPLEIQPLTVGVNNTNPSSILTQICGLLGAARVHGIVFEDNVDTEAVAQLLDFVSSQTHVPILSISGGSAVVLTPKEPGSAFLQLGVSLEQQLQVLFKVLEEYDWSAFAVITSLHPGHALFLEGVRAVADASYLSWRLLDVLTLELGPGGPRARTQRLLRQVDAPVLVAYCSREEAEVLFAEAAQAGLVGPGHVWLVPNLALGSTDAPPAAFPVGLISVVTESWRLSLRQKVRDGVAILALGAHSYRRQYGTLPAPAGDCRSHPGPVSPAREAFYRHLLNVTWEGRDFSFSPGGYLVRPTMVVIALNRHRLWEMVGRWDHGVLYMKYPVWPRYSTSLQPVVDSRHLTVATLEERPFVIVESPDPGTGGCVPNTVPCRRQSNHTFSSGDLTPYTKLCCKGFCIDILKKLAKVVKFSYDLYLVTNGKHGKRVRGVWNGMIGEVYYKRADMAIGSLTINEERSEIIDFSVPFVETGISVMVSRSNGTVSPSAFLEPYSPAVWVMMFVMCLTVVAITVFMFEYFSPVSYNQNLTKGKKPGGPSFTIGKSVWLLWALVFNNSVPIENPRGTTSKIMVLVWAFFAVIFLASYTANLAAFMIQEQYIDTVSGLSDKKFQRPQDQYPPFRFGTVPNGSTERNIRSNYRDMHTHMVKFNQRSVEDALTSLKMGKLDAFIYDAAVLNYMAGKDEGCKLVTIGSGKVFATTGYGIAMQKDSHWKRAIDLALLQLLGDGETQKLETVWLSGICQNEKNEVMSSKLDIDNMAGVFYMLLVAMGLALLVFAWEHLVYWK

CC(C)CCCc1ccc2cc(C(=O)O)ccc2c1 [UBP684]
% potentiation of agonist-evoked current [1]: 19 ± 7% | % potentiation of agonist-evoked current [2]: 5 ± 3% | % inhibition of agonist-evoked current [3]: 20 ± 3% | % potentiation of agonist-evoked current [4]: 23 ± 4% | reduction of potentiation by GluN2D CTD deletion compared to wildtype [5]: approximately 50% | effect of EGTA injection on potentiation/modulation (GluN1/GluN2C receptors): no significant effect | change of GluN1-GFP fluorescence lifetime (movement of the GluN1 CTD) [6]: significant increase | % potentiation of agonist-evoked current [7]: 3 ± 2% | % potentiation of agonist-evoked current [8]: 74.4 ± 7.0% | % potentiation of agonist-evoked current [9]: 44 ± 8% | effect of PKC activation by PMA on PAM activity (GluN1/GluN2A receptors; [11]): larger % potentiation | effect of PKA activation on % potentiation (GluN1/GluN2A receptors; [12]): unchanged | % potentiation of agonist response (GluN1/GluN2A receptors; 50 µM compound, H2O-injected control oocytes (Fig. 6A)): 47 ± 13% | % potentiation of agonist-evoked current (GluN1/GluN2A receptors; [13]): 24 ± 5% | % potentiation of agonist response (GluN1/GluN2A receptors; 50 µM compound, oocytes injected with 5 mM EGTA (Fig. 6A)): 9 ± 3% | % potentiation of agonist response (GluN1/GluN2A receptors; 50 µM compound, un-injected control oocytes (Fig. 6A)): 54 ± 5% | effect of EGTA injection on potentiation/modulation (GluN1/GluN2D receptors): no significant effect | effect of PKC activation by PMA on PAM activity (GluN1/GluN2B receptors; [11]): larger % potentiation | effect of PKA activation on % potentiation (GluN1/GluN2B receptors; [12]): unchanged | % potentiation of agonist response (GluN1/GluN2B receptors; 50 µM compound, H2O-injected control oocytes (Fig. 6B)): 45 ± 5% | % potentiation of agonist-evoked current (GluN1/GluN2B receptors; [13]): 33 ± 4% | % potentiation of agonist response (GluN1/GluN2B receptors; 50 µM compound, oocytes injected with 5 mM EGTA (Fig. 6B)): 28 ± 2% | % potentiation of agonist response (GluN1/GluN2B receptors; 50 µM compound, un-injected control oocytes (Fig. 6B)): 48 ± 4% | effect of PKC activation by PMA on PAM activity ([10]; 2 µM PMA for 10 minutes, 50 µM UBP684, 100 µM PS (Fig. 7G, H)): increased | % potentiation of agonist-evoked current ([10]; 50 µM compound, 10 µM L-glutamate/10 µM glycine (Fig. 1C)): 27 ± 5% | reduction of potentiation by GluN2A CTD deletion compared to wildtype ([10]; 50 µM compound, compared to wildtype): approximately 50%
